Laboratory results from ChEMBL document CHEMBL4339193, “Phenotypic Screening-Based Identification of 3,4-Disubstituted Piperidine Derivatives as Macrophage M2 Polarization Modulators: An Opportunity for Treating Multiple Sclerosis” (J Med Chem, 2019).
Calls of active or inactive are those of the source. The calls are words filed in the database; no cut-off is given here.

Columns and labels:
RAW264.7 [1] = assay: Modulation of M1 polarization in mouse RAW264.7 cells assessed as change in Mcp1 mRNA expression at 300 nM measured after 24 hrs by qRT-PCR analysis relative to control; format: functional, cell-based; settings: RAW264.7, 24 h, read-out: FC
Procedure, shortened: (§1)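 RAW264.7 cells (DMEM, 10% FBS) exposed 24 h to 300 nM compound alone; LPS 50 ng/ml as positive control. Mcp1 mRNA by qRT-PCR; fold change = dosed group level / control group level.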

RAW264.7 [2] = assay: Modulation of M2 polarization in mouse RAW264.7 cells assessed as change in Arg1 mRNA expression at 300 nM measured after 24 hrs by qRT-PCR analysis relative to control; format: functional
Procedure, shortened: (§2)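 RAW264.7 cells (DMEM, 10% FBS) given 300 nM compound for 24 h; IL-4 20 ng/ml as positive control. Arg1 mRNA measured by qRT-PCR; fold change = expression in dosed group / expression in untreated control.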

RAW264.7 [3] = assay: Modulation of M2 polarization in mouse RAW264.7 cells assessed as up regulation of Arg1 mRNA expression at 300 nM measured after 24 hrs by qRT-PCR analysis; format: functional, cell-based; procedure, shortened: as §2
RAW264.7 [4] = assay: Modulation of M1 polarization in mouse RAW264.7 cells assessed as up regulation of Mcp1 mRNA expression at 300 nM measured after 24 hrs by qRT-PCR analysis; format: cell-based; settings: raw264.7, 24 h, 0.3 µM; procedure, shortened: as §1

## CN(CC1Cc2ccccc2CN1C)C(=O)c1ccc(-c2ccn[nH]2)cc1 (stereo unspecified)
RAW264.7 [1]
  fold induction at 0.3 µM: 1.14
RAW264.7 [2]
  fold change (FC): 2.35

## CC(=O)N[C@@H]1Cc2ccccc2[C@H]1NC(=O)c1cn[nH]c1-c1cccc(F)c1
RAW264.7 [1]
  fold induction at 0.3 µM: 2.14
RAW264.7 [2]
  fold change (FC): 0.8

## Cl.Cn1ncc(Br)c1-c1ccc(C(=O)N[C@@H]2CNCC[C@H]2c2cccc(F)c2)cc1Cl
RAW264.7 [1]
  fold induction at 0.3 µM: 2.05
RAW264.7 [2]
  fold change (FC): 10.12

## Cc1ccc(S(=O)(=O)N2CCN(c3nc4ccccc4nc3S(=O)(=O)c3ccc(F)cc3)CC2)cc1
RAW264.7 [3]
  Activity: Active

## Cl.O=C(N[C@@H]1CNCC[C@H]1c1cccc(F)c1)c1ccccc1F
RAW264.7 [1]
  fold induction at 0.3 µM: 1.72
RAW264.7 [2]
  fold change (FC): 1.01

## Cn1nccc1C(=O)N1CC(c2cc(F)cc(F)c2)C2[C@H]1C1CCN2CC1 (single isomer, unassigned)
RAW264.7 [1]
  fold induction at 0.3 µM: 1.4
RAW264.7 [2]
  fold change (FC): 1.16

## Cn1nccc1C(=O)N1C[C@@H](c2cc(F)cc(F)c2)[C@@H]2[C@H]1C1CCN2CC1
RAW264.7 [1]
  fold induction at 0.3 µM: 1.95
RAW264.7 [2]
  fold change (FC): 2.22

## Cl.Cn1ncc(Cl)c1-c1ccc(C(=O)N[C@@H]2CNCC[C@H]2c2ccc(Cl)c(C(F)(F)F)c2)c(F)c1
RAW264.7 [1]
  fold induction at 0.3 µM: 3.54
RAW264.7 [2]
  fold change (FC): 10.33

## Cn1nccc1-c1ccc(C(=O)Nc2ccc(F)cc2)c(F)c1
RAW264.7 [1]
  fold induction at 0.3 µM: 2.01
RAW264.7 [2]
  fold change (FC): 1.63

## Cl.Cn1nccc1-c1ccc(C(=O)N[C@H]2CCCNC2)c(F)c1
RAW264.7 [1]
  fold induction at 0.3 µM: 2.26
RAW264.7 [2]
  fold change (FC): 2.11

## O=C(NCCN1CCCC(c2ccccc2)C1)c1ccc(-c2ccn[nH]2)cc1 (stereo unspecified)
RAW264.7 [1]
  fold induction at 0.3 µM: 1.52
RAW264.7 [2]
  fold change (FC): 1.48

## Cc1cc(C(=O)N[C@@H]2CNCC[C@H]2c2ccc(Cl)c(C(F)(F)F)c2)ccc1-c1c(Cl)cnn1C.Cl
RAW264.7 [1]
  fold induction at 0.3 µM: 4.85
RAW264.7 [2]
  fold change (FC): 1.82

## Cc1ccc([C@@H]2CN(C(=O)c3ccc(-c4ccn[nH]4)cc3)C[C@H]2N(C)C)cc1
RAW264.7 [1]
  fold induction at 0.3 µM: 1.24
RAW264.7 [2]
  fold change (FC): 4.85

## CCNC(=O)c1ccc(-c2ccnn2C)cc1F
RAW264.7 [1]
  fold induction at 0.3 µM: 1.83
RAW264.7 [2]
  fold change (FC): 2.31

## Cc1cc(C(=O)N[C@@H]2CNCC[C@H]2c2cccc(F)c2)ccc1-c1c(Cl)cnn1C.Cl
RAW264.7 [1]
  fold induction at 0.3 µM: 2.44
RAW264.7 [2]
  fold change (FC): 8.35

## Cl.Cn1ncc(Br)c1-c1ccc(C(=O)N[C@@H]2CNCC[C@H]2c2ccc(F)c(F)c2)cn1
RAW264.7 [1]
  fold induction at 0.3 µM: 1.32
RAW264.7 [2]
  fold change (FC): 0.56

## Cl.Cn1nccc1-c1ccc(C(=O)N[C@@H]2CNCC[C@H]2c2cccc(F)c2)c(F)c1
RAW264.7 [1]
  fold induction at 0.3 µM: 1.54
RAW264.7 [2]
  fold change (FC): 10.05
RAW264.7 [3]
  Activity: Active
RAW264.7 [4]
  Activity: Non-Toxic

## Cc1cc(-c2ccnn2C)cnc1C(=O)N[C@@H]1CNCC[C@H]1c1cccc(F)c1.Cl
RAW264.7 [1]
  fold induction at 0.3 µM: 1.99
RAW264.7 [2]
  fold change (FC): 0.95

## O=C(NCCN1CCC(c2ccccc2)CC1)c1ccc(-c2cc[nH]n2)cc1
RAW264.7 [1]
  fold induction at 0.3 µM: 2.14
RAW264.7 [2]
  fold change (FC): 3.92

## O=C(NCC(c1ccccc1F)N1CCCC1)c1ccc(-c2cc[nH]n2)cc1 (stereo unspecified)
RAW264.7 [1]
  fold induction at 0.3 µM: 1.34
RAW264.7 [2]
  fold change (FC): 1.09

## Cl.Cn1nccc1-c1ccc(C(=O)N[C@@H]2CNCC[C@H]2c2ccc(Cl)c(C(F)(F)F)c2)cc1Cl
RAW264.7 [1]
  fold induction at 0.3 µM: 1.49
RAW264.7 [2]
  fold change (FC): 5.08

## Cc1cc(C(=O)N[C@@H]2CNCC[C@H]2c2cccc(F)c2)ccc1-c1c(Br)cnn1C.Cl
RAW264.7 [1]
  fold induction at 0.3 µM: 1.89
RAW264.7 [2]
  fold change (FC): 6.54

## COc1ccccc1C(=O)N[C@@H]1CNCC[C@H]1c1cccc(F)c1.Cl
RAW264.7 [1]
  fold induction at 0.3 µM: 1.42
RAW264.7 [2]
  fold change (FC): 1.32

## Cl.Cn1nccc1-c1ccc(C(=O)N[C@H]2CNCC[C@@H]2c2cccc(F)c2)c(F)c1
RAW264.7 [1]
  fold induction at 0.3 µM: 1.76
RAW264.7 [2]
  fold change (FC): 0.31

## Cl.Cn1nccc1-c1ccc(C(=O)N[C@@H]2CNCC[C@H]2c2ccc(F)c(F)c2)c(F)c1
RAW264.7 [1]
  fold induction at 0.3 µM: 0.39
RAW264.7 [2]
  fold change (FC): 3.99

## Cc1cc(-c2ccnn2C)cnc1C(=O)N[C@@H]1CNCC[C@H]1c1ccc(Cl)c(C(F)(F)F)c1.Cl
RAW264.7 [1]
  fold induction at 0.3 µM: 1.37
RAW264.7 [2]
  fold change (FC): 0.4

## O=C1NCCN(C(=O)c2ccc(-c3cc[nH]n3)cc2)C1Cc1ccccc1 (stereo unspecified)
RAW264.7 [1]
  fold induction at 0.3 µM: 1.53
RAW264.7 [2]
  fold change (FC): 1.33

## Cn1nccc1-c1ccc(C(=O)N[C@@H]2CNCC[C@H]2c2ccc(F)c(F)c2)cc1.O=C(O)C(O)C(O)C(=O)O
RAW264.7 [1]
  fold induction at 0.3 µM: 0.9
RAW264.7 [2]
  fold change (FC): 3.42

## CCN(CC)C(=O)c1ccc(-c2ccnn2C)cc1F
RAW264.7 [1]
  fold induction at 0.3 µM: 1.97
RAW264.7 [2]
  fold change (FC): 1.96

## COc1ccc(S(=O)(=O)Nc2ccc(OC)c(-c3ccc(O)cc3)c2)cc1
RAW264.7 [3]
  Activity: Active

## O=C(NCCN1CCC(c2ccccc2)C1)c1ccc(-c2cc[nH]n2)cc1 (stereo unspecified)
RAW264.7 [1]
  fold induction at 0.3 µM: 1.86
RAW264.7 [2]
  fold change (FC): 2.22

## Cl.Cn1nccc1C(=O)N[C@@H]1CNCC[C@H]1c1cccc(F)c1
RAW264.7 [1]
  fold induction at 0.3 µM: 2.05
RAW264.7 [2]
  fold change (FC): 1.62

## Cl.Cn1ncc(Cl)c1-c1ccc(C(=O)N[C@@H]2CNCC[C@H]2c2ccc(F)c(F)c2)cc1
RAW264.7 [1]
  fold induction at 0.3 µM: 1.5
RAW264.7 [2]
  fold change (FC): 1.97

## Cc1cc(-c2c(Br)cnn2C)cnc1C(=O)N[C@@H]1CNCC[C@H]1c1cccc(F)c1.Cl
RAW264.7 [1]
  fold induction at 0.3 µM: 1.63
RAW264.7 [2]
  fold change (FC): 0.71

## O=C(Nc1n[nH]c(=O)c2ccccc12)c1cccc(C(=O)N2CCN(C(=O)C3CC3)CC2)c1
RAW264.7 [3]
  Activity: Active

## Cl.Cn1nccc1-c1ccc(C(=O)N[C@@H]2CNCC[C@H]2c2ccc(F)c(F)c2)cn1
RAW264.7 [1]
  fold induction at 0.3 µM: 1.23
RAW264.7 [2]
  fold change (FC): 0.85

## Cl.Cn1ncc(Cl)c1-c1ccc(C(=O)N[C@@H]2CNCC[C@H]2c2ccc(Cl)c(C(F)(F)F)c2)cc1
RAW264.7 [1]
  fold induction at 0.3 µM: 5.08
RAW264.7 [2]
  fold change (FC): 2.82

## Cl.Cn1ncc(Cl)c1-c1ccc(C(=O)N[C@@H]2CNCC[C@H]2c2ccc(F)c(F)c2)cn1
RAW264.7 [1]
  fold induction at 0.3 µM: 1.01
RAW264.7 [2]
  fold change (FC): 0.27

## Cl.Cn1ncc(Br)c1-c1ccc(C(=O)N[C@@H]2CNCC[C@H]2c2cccc(F)c2)nc1
RAW264.7 [1]
  fold induction at 0.3 µM: 1.14
RAW264.7 [2]
  fold change (FC): 0.78

## Cc1ccc(C(=O)N[C@@H]2CNCC[C@H]2c2cccc(F)c2)o1.Cl
RAW264.7 [1]
  fold induction at 0.3 µM: 1.89
RAW264.7 [2]
  fold change (FC): 1.76

## Cl.O=C(N[C@@H]1CNCC[C@H]1c1cccc(F)c1)c1ccc(F)cc1
RAW264.7 [1]
  fold induction at 0.3 µM: 1.64
RAW264.7 [2]
  fold change (FC): 0.91

## CC(C)C[C@H](NC(=O)[C@H](Cc1ccccc1)NC(=O)C[C@H](NC(=O)c1ccc2ccccc2c1)c1ccccc1)C(=O)[C@]1(C)CO1
RAW264.7 [3]
  Activity: Active

## COc1cccc(-c2noc(-c3nn(-c4ccc(Cl)cc4)c4ccccc34)n2)c1
RAW264.7 [3]
  Activity: Active

## Cc1ccc(C(=O)N[C@@H]2CNCC[C@H]2c2cccc(F)c2)s1.Cl
RAW264.7 [1]
  fold induction at 0.3 µM: 1.54
RAW264.7 [2]
  fold change (FC): 1.44

## COc1ccc(NC(=O)c2ccc(-c3ccnn3C)cc2F)cc1
RAW264.7 [1]
  fold induction at 0.3 µM: 2.16
RAW264.7 [2]
  fold change (FC): 3.86

## Cn1ncc(Br)c1-c1ccc(C(=O)N[C@@H]2CNCC[C@H]2c2ccc(F)c(F)c2)cc1.O=C(O)C(O)C(O)C(=O)O
RAW264.7 [1]
  fold induction at 0.3 µM: 1.77
RAW264.7 [2]
  fold change (FC): 2.27

## Cl.Cn1ncc(Cl)c1-c1ccc(C(=O)N[C@@H]2CNCC[C@H]2c2ccc(F)c(F)c2)cc1Cl
RAW264.7 [1]
  fold induction at 0.3 µM: 1.16
RAW264.7 [2]
  fold change (FC): 1.72
